Laboratory results from ChEMBL document CHEMBL1137426, “Bivalent inhibitors of glutathione S-transferase: the effect of spacer length on isozyme selectivity” (Bioorg Med Chem Lett, 2006).

Tests used:
[1] = biological target: T1, Glutathione S-transferase A1 (Homo sapiens, UniProt P08263); test: Inhibition of GST A1-1
T1 sequence (P08263 whole entry): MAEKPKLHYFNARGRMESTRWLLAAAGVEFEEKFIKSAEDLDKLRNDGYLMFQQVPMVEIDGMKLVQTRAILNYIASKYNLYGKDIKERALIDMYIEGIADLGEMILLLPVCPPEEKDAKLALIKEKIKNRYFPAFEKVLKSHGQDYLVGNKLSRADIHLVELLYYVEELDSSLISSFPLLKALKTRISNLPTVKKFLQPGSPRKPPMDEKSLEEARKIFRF

[2] = biological target: Glutathione S-transferase P (Homo sapiens, UniProt P09211); test: Inhibition of GST P1-1
Chain of Glutathione S-transferase P (P09211 whole entry): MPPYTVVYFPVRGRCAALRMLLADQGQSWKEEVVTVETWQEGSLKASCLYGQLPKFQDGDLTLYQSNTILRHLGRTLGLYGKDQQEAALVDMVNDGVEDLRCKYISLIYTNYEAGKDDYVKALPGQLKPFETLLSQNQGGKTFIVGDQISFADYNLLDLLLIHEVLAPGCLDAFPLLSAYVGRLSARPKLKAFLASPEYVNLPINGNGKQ

[3] = organism: Homo sapiens; test: Selectivity for GST A1-1 over GST P1-1
Method in brief: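 Ratio of IC50s from CDNB–GSH conjugation assays. Each E. coli-expressed, purified enzyme at 20 nM, GSH and CDNB at the respective K_M. Inhibitor diluted from DMSO stock into water, final DMSO <1%. Absorbance at 340 nm for 1 min, four-log concentration span, triplicate.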

| IC50 [1] [nM] | IC50 [2] [nM] | Selectivity ratio [3] | SMILES |
| --- | --- | --- | --- |
| 5000 | – | – | C=C(CC)C(=O)c1ccc(OCC(=O)O)c(Cl)c1Cl [ETHACRYNIC ACID] |
| 24 | 704 | 29 | C=C(CC)C(=O)c1ccc(OCC(=O)NCC(=O)NCc2cc(CNC(=O)CNC(=O)COc3ccc(C(=O)C(=C)CC)c(Cl)c3Cl)cc(C(N)=O)c2)c(Cl)c1Cl |
| 13800 | 15000 | 1.1 | C=C(CC)C(=O)c1ccc(OCC(=O)NCCCC(=O)NCc2cccc(C(N)=O)c2)c(Cl)c1Cl |
| 32.7 | – | 30 | C=C(CC)C(=O)c1ccc(OCC(=O)NCc2cc(CNC(=O)COc3ccc(C(=O)C(=C)CC)c(Cl)c3Cl)cc(C(N)=O)c2)c(Cl)c1Cl |
